# Measured values from ChEMBL document CHEMBL1126051, “New thymidine triphosphate analogue inhibitors of human immunodeficiency virus-1 reverse transcriptase” (J Med Chem, 1992).
# Molecular target: Human immunodeficiency virus type 1 reverse transcriptase (Human immunodeficiency virus 1, UniProt Q72547)
# Assay: The compound was tested for the inhibition of human immunodeficiency virus-1 reverse transcriptase(HIV-1 RT).
# Method in brief: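 Ki by kinetics: HIV-1 RT p66 at 60 ng/mL with 0.4 μM poly(rA)-oligo(dT), inhibitor, and [3H]TTP varied over 4-20 μM, in pH 8.0 Tris buffer with 6 mM MgCl2, 8 mM DTT, 80 mM KCl. Incubated 37 °C for 30 min, then EDTA quench. 3H incorporation counted on DE-81 paper; Ki taken from double-reciprocal plots.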
row,Compound,Ki [µM]
1,Cc1cn([C@H]2C[C@@H](N=[N+]=[N-])[C@@H](OP(=O)(O)NP(=O)(O)OP(=O)(O)O)O2)c(=O)[nH]c1=O,22
2,Cc1cn([C@H]2CC[C@@H](OP(=O)(O)NP(=O)(O)OP(=O)(O)O)O2)c(=O)[nH]c1=O,15
3,Cc1cn([C@H]2C[C@@H](O)[C@@H](OP(=O)(O)NP(=O)(O)NP(=O)(O)O)O2)c(=O)[nH]c1=O,19.1
